Apaf1 activ: human Apaf-1 activation; O14727; activity change, negative = activation, % at 20 µM; hit rate 0.31% among 330,000; Apaf-1 apoptosome caspase-3 activation, DEVD-Rh110 fluorescence; active compounds read low; AID 489031;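 active = activity change at or below -40% at 20 µM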
Target sequence (O14727 whole entry, looked up): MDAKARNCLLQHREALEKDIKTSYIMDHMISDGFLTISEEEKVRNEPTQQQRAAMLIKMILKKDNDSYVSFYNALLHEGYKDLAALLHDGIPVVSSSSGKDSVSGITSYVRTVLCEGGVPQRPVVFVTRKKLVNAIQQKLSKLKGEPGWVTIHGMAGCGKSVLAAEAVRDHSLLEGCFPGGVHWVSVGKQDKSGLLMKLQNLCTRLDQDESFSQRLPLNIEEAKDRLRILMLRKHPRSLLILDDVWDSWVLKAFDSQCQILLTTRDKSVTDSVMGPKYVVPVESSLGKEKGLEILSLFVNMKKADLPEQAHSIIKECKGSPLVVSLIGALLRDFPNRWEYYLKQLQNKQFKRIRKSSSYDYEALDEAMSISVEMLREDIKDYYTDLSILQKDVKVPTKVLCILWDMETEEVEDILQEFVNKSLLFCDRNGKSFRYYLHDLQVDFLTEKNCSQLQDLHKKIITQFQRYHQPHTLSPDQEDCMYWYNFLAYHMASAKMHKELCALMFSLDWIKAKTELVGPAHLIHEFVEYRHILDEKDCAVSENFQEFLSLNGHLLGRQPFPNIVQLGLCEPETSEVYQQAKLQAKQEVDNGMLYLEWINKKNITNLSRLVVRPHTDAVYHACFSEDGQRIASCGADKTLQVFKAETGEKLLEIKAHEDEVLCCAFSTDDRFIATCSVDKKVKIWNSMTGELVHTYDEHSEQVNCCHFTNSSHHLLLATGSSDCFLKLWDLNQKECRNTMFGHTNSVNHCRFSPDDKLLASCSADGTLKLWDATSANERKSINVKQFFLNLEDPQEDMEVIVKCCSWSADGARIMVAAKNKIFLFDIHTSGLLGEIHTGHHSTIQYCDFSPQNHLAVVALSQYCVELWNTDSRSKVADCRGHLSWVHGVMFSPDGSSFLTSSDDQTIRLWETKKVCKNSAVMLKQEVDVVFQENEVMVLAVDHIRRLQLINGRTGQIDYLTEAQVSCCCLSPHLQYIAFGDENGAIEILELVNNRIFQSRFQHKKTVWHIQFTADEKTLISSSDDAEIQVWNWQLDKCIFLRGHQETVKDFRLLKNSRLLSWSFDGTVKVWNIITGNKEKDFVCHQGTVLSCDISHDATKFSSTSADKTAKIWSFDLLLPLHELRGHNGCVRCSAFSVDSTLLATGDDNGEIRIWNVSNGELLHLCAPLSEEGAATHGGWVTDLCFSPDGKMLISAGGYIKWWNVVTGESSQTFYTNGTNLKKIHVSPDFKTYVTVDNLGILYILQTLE
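Assay system – biochemical Apaf-1 apoptosome reconstitution · Medium – 20 mM HEPES buffer, pH 7.5, containing CHAPS and BSA · Incubation – 30 min preincubation, 50 min reaction, room temperature · Measured by – Caspase-3-released Rh110 fluorescence, 540 nm emission, 480 nm excitation · Read-out – Caspase-3 cleavage activity downstream of Apaf-1 activation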
Rh110 act interf: Rh110 signal interference in Apaf-1 activator counter-screen. shares compounds with Apaf1 activ. Rh110 fluorescence interference, quenched caspase reaction, Ex480/Em540. fluorescence interference (activity change), % at 20 µM, hits read low. 980 tested, under 10 active. AID 504616;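 active = mean activity change at or below -40% when tested at 20 µM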
Apaf-1 act conf: confirmation of human Apaf-1 activators; shares compounds with Apaf1 activ; reconstituted apoptosome caspase-3 activity, DEVD-Rh110 fluorescence; active compounds read low; activity change, negative = activation, % at 20 µM; hit rate 5% among 980; AID 504617;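 active = mean activity change at or below -40%, meaning activation of 40% or more, at 20 µM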
A number is an active result; i = inactive; nt = no result shown. The list is a sample of the results.

SMILES	Apaf1 activ	Rh110 act interf	Apaf-1 act conf
Cc1ccc(C(=O)N/C(=C\c2ccc(-c3ccccc3[N+](=O)[O-])o2)C(=O)NCCCN2CCOCC2)cc1	i	nt	nt
COc1cc([N+](=O)[O-])c2ncsc2c1	-58.5	i	i
O=C(c1ccco1)[C@@H]1[C@@H]2C(=O)N(c3ccccc3)C(=O)[C@@H]2C2c3ccccc3C=CN21 (some centres undefined)	i	nt	nt
CC(C)[n+]1ccn(C2=C([O-])c3ccccc3C(=O)/C2=N\S(=O)(=O)c2ccccc2)c1	i	nt	nt
NC(=O)[C@@H]1CCCNc2c(I)cc([N+](=O)[O-])cc2C(=O)N[C@@H](CCCN=C(N)N)C(=O)N[C@@H](CCCN=C(N)N)C(=O)N1	i	nt	nt
CCCCCCCCCC[N+](C)(C)CC/C=C1/c2ccccc2Sc2ccc(Cl)cc21	i	nt	nt
CN1/C(=N\O)c2cccc3cccc1c23	i	nt	nt
O=[N+]([O-])c1cccnc1SCc1ccccc1	-514.3	i	i
C#CCOCCOCCOCCNc1nc(N2CCN(C(=O)CCCCCCCCCCNC(=O)[C@H](CCCCN)n3cc(CCCC(=O)O)nn3)CC2)nc(N2CCN(C(=O)CCCCCCCCCCNC(=O)[C@H](CCCN=C(N)N)n3cc(C[C@@H](C)CC)nn3)CC2)n1	i	nt	nt
CN(C)c1cccc2c1c(NS(=O)(=O)c1cn(C)cn1)nn2C	i	nt	nt
CN(C)CCn1c2c(c(SCC(=O)Nc3ccc4c(c3)OCCO4)nc1=O)CCCC2	-62.2	i	i
CCN(CC(=O)Nc1c(F)cccc1F)C(=O)CNC(=O)c1ccc2c(c1)OCO2	i	nt	nt
Cc1cccc(C)c1NC(=O)CSCC(=O)c1ccc(O)c(O)c1	-160.9	i	i
CCN(Cc1ccccc1)C(=O)c1cccc(S(=O)(=O)N2CCN(c3ccc(F)cc3)CC2)c1	i	nt	nt
Cc1ccccc1NC(=S)Nc1cccc2cnccc12	i	nt	nt
O=C(c1ccccc1)[C@@H]1[C@@H](C(=O)c2ccc(F)cc2)[C@@]2(C(=O)Nc3ccccc32)[C@H]2c3ccccc3C=CN12	i	nt	nt
COc1ccccc1NC(=O)C1=C(C)Nc2nnnn2C1c1cccc(C)c1 (centres undefined)	-71	i	i
CN(C)CCCN(C(=O)c1ccc(S(=O)(=O)N2CCCC2)cc1)c1nc2ccc(Br)cc2s1	i	nt	nt
COc1ccc(NC(=S)Nc2cccc3ccccc23)cc1OC	i	nt	nt
O=c1[nH]c(Nc2ccccc2Cl)cc2ccccc12	i	nt	nt
CCOc1ccc(NS(=O)(=O)c2cc(C(=O)NCCCN3CCOCC3)ccc2C)cc1	i	nt	nt
CCN(c1ccccc1)c1cc2ccccc2c(=O)[nH]1	i	nt	nt
Cc1[nH]c(=O)[nH]c(=O)c1S(=O)(=O)Nc1ccc(F)cc1F	-264.5	i	i
CC1=NN(Cc2ccccc2)C(=O)C1	i	nt	nt
CCOc1cc(C(=S)N2CCOCC2)ccc1OS(=O)(=O)c1ccc(OC)cc1	-55	i	i
SMILES	Apaf1 activ	Rh110 act interf	Apaf-1 act conf
CNC(=O)c1[nH]cnc1C(=O)Nc1ccc(C)cc1	-205.5	i	i
OCCN1CCN(CC/C=C2/c3ccccc3Sc3ccc(Cl)cc32)CC1	i	nt	nt
O=C1N(c2ccccc2)c2ccccc2C1(Cc1ccncc1)Cc1ccncc1	i	nt	nt
Clc1ccc2nsnc2c1NC1=NCCN1	i	nt	nt
Cc1ccc(C)n1-c1nn(S(=O)(=O)c2cccc3cccnc23)c2cccc(F)c12	-40.4	i	i
O=C(CSc1ncnc2ccccc12)Nc1cccc(S(=O)(=O)N2CCCC2)c1	-42.9	i	i
Cc1ccc(C(=O)NC(=S)NNC(=O)c2cccc([N+](=O)[O-])c2)cc1	-116.0	i	i
O=C(OCC(=O)N1CCN(S(=O)(=O)c2ccccc2)CC1)c1ccc([N+](=O)[O-])o1	i	nt	nt
Clc1ccc(N=c2ssnc2Cl)nc1	i	nt	nt
CCOc1cc(C(c2c(C)[nH][nH]c2=O)c2c(C)[nH][nH]c2=O)ccc1OS(=O)(=O)c1ccc(C)cc1	i	nt	nt
CCCCN(CCCC)C(=S)N/N=C/c1c(C)[nH]n(-c2ccccc2)c1=O	i	nt	nt
CC1=NN(c2ccccc2)C(=O)/C1=C/c1cccs1	i	nt	nt
C#CCOCCOCCOCCNc1nc(N2CCN(C(=O)[C@H]([C@@H](C)CC)n3cc([C@@H](N)Cc4ccc(O)cc4)nn3)CC2)nc(N2CCN(C(=O)[C@H](Cc3cc4ccccc4[nH]3)n3cc([C@@H](N)CC(C)C)nn3)CC2)n1	i	nt	nt
CCCCN(CC)c1nc(N)c2c(N)nc(OCC)cc2c1C#N	i	nt	nt
COc1cc(OC)c2c(-c3ccccc3)cc(=O)oc2c1C(CCN1CCCC1)c1ccc2c(c1)OCO2 (centres undefined)	i	nt	nt
CC1=NN(c2ccccc2)C(=O)/C1=C/c1cccc(C)c1	i	nt	nt
CCn1c(SCC(=O)OC(C)C)nnc1-c1ccccc1	-76	i	i
O=c1cc(-c2ccc(F)cc2)[nH][nH]1	i	nt	nt
Cc1cc(C)cc(NC(=S)Nc2cccc3cnccc23)c1	i	nt	nt
O=C1c2ccccc2-c2onc3c(N4CCN(CCO)CC4)cc(N4CCN(C(=O)c5ccco5)CC4)c1c23	i	nt	nt
O=C1c2[nH]nc(-c3ccccc3O)c2C(c2cccc(Cl)c2)N1Cc1ccco1 (centres undefined)	i	nt	nt
Nc1c(N2CCCC2)cc(Cl)c2nonc12	i	nt	nt
CCn1c(=NC(=O)c2ccco2)sc2cccc(F)c21	-431.5	i	i
CCN(CC(=O)Nc1ccc(NC(C)=O)cc1)C(=O)c1ccccc1Sc1ccccc1C#N	i	nt	nt
Cn1/c(=N/NC(=O)c2ccccc2F)sc2ccccc21	-71.6	i	i
SMILES	Apaf1 activ	Rh110 act interf	Apaf-1 act conf
COc1ccc(N2CC(C(=O)N/N=C/c3cc([N+](=O)[O-])ccc3O)CC2=O)cc1 (centres undefined)	-318.3	i	i
O=C(NC1CCS(=O)(=O)C1)Oc1ccccc1 (centres undefined)	i	nt	nt
COc1ccc(OCCNc2c([N+](=O)[O-])c(=O)oc3ccccc23)cc1	i	nt	nt
COc1cc(C2C(C#N)=C(C)NC3=C2C(=O)c2ccccc23)cc(OC)c1OC (centres undefined)	i	nt	nt
COc1cc(/C=C2\C(=O)N(CCC#N)N=C2C)ccc1OCC(=O)Nc1ccccc1	i	nt	nt
Cc1c(Cc2ccccc2)sc(/N=C/c2c(O)ccc3ccccc23)c1C(N)=O	-63	i	i
Cn1c(=O)c2c(-c3ccc(C(C)(C)C)cc3)n(N3CCOCC3)cc2n(C)c1=O	-60.2	i	i
C=CCn1c(SCC(=O)N(CC)C2CCS(=O)(=O)C2)nnc1-c1ccccc1 (centres undefined)	i	nt	nt
NS(=O)(=O)c1ccc(N=Nc2c[nH]c(=O)c(O)c2)cc1	i	nt	nt
C#CCOCCOCCOCCNc1nc(N2CCN(C(=O)CCCCCCCCCCNC(=O)[C@H]([C@@H](C)CC)n3cc(CCCCCN)nn3)CC2)nc(N2CCN(C(=O)CCCCCCCCCCNC(=O)[C@H](CO)n3cc(CCCCCN)nn3)CC2)n1	i	nt	nt
Cn1c(CN2CCCC2)nc2cc(NC(=O)COc3ccccc3)ccc21	i	nt	nt
O=C(Cc1cc(=O)[nH][nH]1)N/N=C/C=C/c1ccccc1	i	nt	nt
CCN(c1ccccc1)S(=O)(=O)c1ccc(Cl)c(NC(=O)CN2CCN(C)CC2)c1	i	nt	nt
